Experimental data taken from ChEMBL document CHEMBL1221310, “Discovery of potent HIV integrase inhibitors active against raltegravir resistant viruses” (Bioorg Med Chem Lett, 2010).

Experiments:
[1] = test system: Human immunodeficiency virus; assay: Antiviral activity against wild type HIV assessed as inhibition of p24 antigen production after 48 hrs by cell based luciferase reporter gene assay; assay type: functional, organism-based; conditions: Human immunodeficiency virus 1, 48 h
[2] = Inhibition of HIV integrase after 2 hrs by combined strand transfer assay; set-up: species or system Human immunodeficiency virus
How it was run: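 Integrase (400 ng) was incubated 2 h at 37 °C with 30 nM pre-processed U5 LTR duplex substrate, one strand DIG-tagged and the other biotin-tagged. 3′-processing/strand-transfer products were captured on streptavidin plates and detected with anti-DIG-alkaline phosphatase and p-nitrophenyl phosphate.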

[3] = test system: Human immunodeficiency virus; assay: Antiviral activity against raltegravir-resistant HIV expressing integrase Q148H/G140S mutant infected in HEK293T cells after 48 hrs by luciferase reporter gene assay; assay type: functional, organism-based; conditions: Human immunodeficiency virus 1, HEK-293T
How it was run: (§1)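 VSV-G-pseudotyped, env-deleted HIV-1 carrying luciferase in nef, made by cotransfecting 293T cells; integrase resistance mutations introduced by site-directed mutagenesis. 293T cells seeded 16 h before compound, preincubated with compound 4 h at 37 °C, then infected with virus giving about 10,000 luciferase light units without compound. Luciferase read 48 h post-infection.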

[4] = test system: Human immunodeficiency virus; assay: Antiviral activity against raltegravir-resistant HIV expressing integrase N155H/E92Q mutant infected in HEK293T cells after 48 hrs by luciferase reporter gene assay; assay type: functional, organism-based, HEK-293T; how it was run: as §1
[5] = test system: Human immunodeficiency virus; assay: Antiviral activity against wild type HIV assessed as inhibition of p24 antigen production after 48 hrs by cell based luciferase reporter gene assay in presence of 50% normal human serum; assay type: functional, organism-based; conditions: Human immunodeficiency virus 1, 48 h
[6] = test system: Human immunodeficiency virus; assay: Antiviral activity against raltegravir-resistant HIV expressing integrase N155H/E92Q mutant infected in HEK293T cells after 48 hrs by luciferase reporter gene assay in presence of 10% FBS; assay type: functional, organism-based; conditions: Human immunodeficiency virus 1, HEK-293T; how it was run: as §1
[7] = test system: Human immunodeficiency virus; assay: Antiviral activity against wild type HIV assessed as inhibition of p24 antigen production after 48 hrs by cell based luciferase reporter gene assay in presence of 10% normal human serum; assay type: functional, organism-based; conditions: Human immunodeficiency virus 1, 48 h
[8] = test system: Human immunodeficiency virus; assay: Antiviral activity against raltegravir-resistant HIV expressing integrase Q148H/G140S mutant infected in HEK293T cells after 48 hrs by luciferase reporter gene assay in presence of 10% FBS; assay type: functional, organism-based; conditions: Human immunodeficiency virus 1, HEK-293T; how it was run: as §1
[9] = Half life in microsomes; assay type: ADME, Microsome
[10] = Human immunodeficiency virus 1, HEK-293T, 48 h, read-out: EC50

| SMILES | EC50 [1] | IC50 ([2]; read-out: IC50) | EC50 [3] | EC50 [4, 10] | IC50 [2] | EC50 ([4]; hek-293t) | EC50 [5] | EC50 [6] | EC50 [7] | EC50 [8] | half-life [9] |
| --- | --- | --- | --- | --- | --- | --- | --- | --- | --- | --- | --- |
| CC(C)N1CCN(c2cc(N3CCN(C)C3=O)c3nc(-c4ncc(Cc5ccc(F)cc5)s4)c(O)c(=O)n3c2)CC1 | 6.8 nM | 19 nM | 21 nM | 8.9 nM | – | – | – | – | – | – | – |
| CN1CCN(c2cc(N3CCNCC3=O)cn3c(=O)c(O)c(-c4ncc(Cc5ccc(F)cc5)s4)nc23)C1=O | 27 nM | – | 1100 nM | – | Not Active | Not Active | – | – | – | – | – |
| CN1CCN(c2cc(N3CCOCC3)cn3c(=O)c(O)c(-c4ncc(Cc5ccc(F)cc5)s4)nc23)S1(=O)=O | 8.5 nM | 38 nM | 112 nM | 18.5 nM | – | – | – | – | – | – | – |
| O=C1CCCN1c1cc(N2CCOCC2)cn2c(=O)c(O)c(-c3ncc(Cc4ccc(F)cc4)s3)nc12 | 21 nM | – | 335 nM | – | Not Active | Not Active | – | – | – | – | – |
| O=C1OCCCN1c1cc(N2CCOCC2)cn2c(=O)c(O)c(-c3ncc(Cc4ccc(F)cc4)s3)nc12 | 4.3 nM | – | 16.5 nM | 10.5 nM | Not Active | – | – | – | – | – | – |
| O=c1c(O)c(-c2ncc(Cc3ccc(F)cc3)s2)nc2c(Br)cc(N3CCOCC3)cn12 | 14 nM | 42 nM | 2500 nM | 19 nM | – | – | – | – | – | – | – |
| O=c1c(O)c(-c2ncc(Cc3ccc(F)cc3)s2)nc2c(N3CCCS3(=O)=O)cc(N3CCOCC3)cn12 | 6.4 nM | 48 nM | 280 nM | 49.5 nM | – | – | – | – | – | – | – |
| O=C(c1cc(N2CCOCC2)cn2c(=O)c(O)c(-c3ncc(Cc4ccc(F)cc4)s3)nc12)N1CCCC1 | 81 nM | 70 nM | 1180 nM | 200 nM | – | – | – | – | – | – | – |
| CC(c1cc(N2CCOCC2)cn2c(=O)c(O)c(-c3ncc(Cc4ccc(F)cc4)s3)nc12)N1CCCCC1 (stereo not drawn) | 110 nM | – | 5500 nM | – | Not Active | Not Active | – | – | – | – | – |
| O=C1OCCN1c1cc(N2CCOCC2)cn2c(=O)c(O)c(-c3ncc(Cc4ccc(F)cc4)s3)nc12 | 7.1 nM | 26 nM | 108 nM | 25 nM | – | – | – | – | – | – | – |
| CN1CCCN(c2cc(N3CCOCC3)cn3c(=O)c(O)c(-c4ncc(Cc5ccc(F)cc5)s4)nc23)C1=O | 11.5 nM | – | 34 nM | 21.5 nM | Not Active | – | – | – | – | – | – |
| O=C1CNCCN1c1cc(N2CCOCC2)cn2c(=O)c(O)c(-c3ncc(Cc4ccc(F)cc4)s3)nc12 | – | – | – | – | – | – | 6.1 nM | 6.7 nM | 4 nM | 34.5 nM | 52 min |
| CC(=O)c1cc(N2CCOCC2)cn2c(=O)c(O)c(-c3ncc(Cc4ccc(F)cc4)s3)nc12 | 9.5 nM | 15 nM | 885 nM | – | – | Not Active | – | – | – | – | – |
| CC(C)N(C)C(=O)Nc1cc(N2CCOCC2)cn2c(=O)c(O)c(-c3ncc(Cc4ccc(F)cc4)s3)nc12 | 22 nM | – | > 10000 nM | – | Not Active | Not Active | – | – | – | – | – |
| O=c1c(O)c(-c2ncc(Cc3ccc(F)cc3)s2)nc2ccc(N3CCOCC3)cn12 | 32 nM | 20 nM | 3000 nM | 74.5 nM | – | – | – | – | – | – | – |
| CC(O)c1cc(N2CCOCC2)cn2c(=O)c(O)c(-c3ncc(Cc4ccc(F)cc4)s3)nc12 (stereo not drawn) | 10.5 nM | – | 800 nM | – | Not Active | Not Active | – | – | – | – | – |
| COc1cc(N2CCOCC2)cn2c(=O)c(O)c(-c3ncc(Cc4ccc(F)cc4)s3)nc12 | 100 nM | – | 5900 nM | – | Not Active | Not Active | – | – | – | – | – |
| CC(C)N(C)C(=O)N(C)c1cc(N2CCOCC2)cn2c(=O)c(O)c(-c3ncc(Cc4ccc(F)cc4)s3)nc12 | 16.5 nM | – | 120 nM | – | Not Active | Not Active | – | – | – | – | – |
| CN1CCN(c2cc(N3CCCOC3=O)c3nc(-c4ncc(Cc5ccc(F)cc5)s4)c(O)c(=O)n3c2)CC1 | – | – | – | – | – | – | 6.6 nM | 4.9 nM | 3.5 nM | 29.5 nM | 67.8 min |
| CN1CCN(c2cc(N3CCOCC3)cn3c(=O)c(O)c(-c4ncc(Cc5ccc(F)cc5)s4)nc23)C1=O | 24 nM | 47 nM | 71 nM | 10 nM | – | – | – | – | – | – | – |
| CN1CCN(c2cc(CN3CCOCC3)cn3c(=O)c(O)c(-c4ncc(Cc5ccc(F)cc5)s4)nc23)C1=O | 3.5 nM | 25 nM | 243 nM | 14.5 nM | – | – | – | – | – | – | – |
| CN1CCN(c2cc(N(C)C)cn3c(=O)c(O)c(-c4ncc(Cc5ccc(F)cc5)s4)nc23)C1=O | 19.5 nM | 90 nM | 92.5 nM | 32.5 nM | – | – | – | – | – | – | – |
| CC1CN(C)CCN1c1cc(N2CCCOC2=O)c2nc(-c3ncc(Cc4ccc(F)cc4)s3)c(O)c(=O)n2c1 (stereo not drawn) | – | – | – | – | – | – | 5.5 nM | 5.2 nM | 4.2 nM | 40.5 nM | 18 min |
| CC(C)N1CCN(c2cc(N3CCOCC3)cn3c(=O)c(O)c(-c4ncc(Cc5ccc(F)cc5)s4)nc23)C1=O | 7.5 nM | 19 nM | 18 nM | 9.7 nM | – | – | – | – | – | – | – |
| CC(NC1CC1)c1cc(N2CCN(C)C2=O)c2nc(-c3ncc(Cc4ccc(F)cc4)s3)c(O)c(=O)n2c1 (stereo not drawn) | 11.5 nM | – | 268 nM | – | Not Active | Not Active | – | – | – | – | – |
